The test system of test [1] is Plasma. Nature of the test: Inhibition of ADP-induced platelet aggregation in rabbit plasma at 200 uM. The test is classed as functional, Oryctolagus cuniculus. Also on record: scale not given: the % may be the effect or the level left. In short, it runs like this: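 Rabbit blood anticoagulated with 3.8% trisodium citrate, with ADP as inducer; blank and ADP-control cuvettes included. Platelet-rich plasma was taken from the supernatant after 270 g/5 min. Platelet-poor plasma came from re-spinning at 1000 g/10 min. Aggregation was read on an aggregometer and reported as mean platelet aggregation rate (A%), n = 6.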

For test [2], the system named is ECV-304. The test is described as follows: Protection of hydrogen peroxide-induced damage in ECV304 cells. The test is classed as functional, cell-based. As to conditions: Homo sapiens.

Each structure is given as a SMILES string.

As for `Cc1nc(C)c(CN2CCN(C/C=C/c3ccccc3)CC2)nc1C`, the Activity in test [1] was 8.36%. This molecule gave an EC50 in test [2] of 428 µM.

`Cc1nc(C)c(CN2CCN(Cc3nc(C)c(C)nc3C)CC2)nc1C` had an Activity in test [1] of 19.36%. In test [2], this molecule yielded an EC50 of 311 µM.

Consider `CCc1ccc(CN2CCN(Cc3nc(C)c(C)nc3C)CC2)cc1`, for which, in test [1], the Activity was 13.56%. This molecule had an EC50 in test [2] of 375 µM.

Molecule `Cc1nc(C)c(CN2CCNCC2)nc1C` yielded an Activity in test [1] of 11.36%. Further, a half-maximal response in test [2] (EC50) required 481 µM.

On to `Cc1nc(C)c(CN2CCN(Cc3ccccc3Br)CC2)nc1C`, for which the Activity in test [1] is recorded as 7.68%. In addition, the EC50 in test [2] came out at 784 µM.

For `Cc1nc(C)c(CN2CCN(C(c3ccc(F)cc3)c3ccc(F)cc3)CC2)nc1C`, in test [1], the Activity is reported as 6.32%. This molecule gave an EC50 in test [2] of 223 µM.

`Cc1nc(C)c(CN2CCN(Cc3ccccc3C#N)CC2)nc1C` showed an Activity in test [1] of 12.16%. In test [2], this molecule showed an EC50 of 637 µM.

In test [1], `Cc1nc(C)c(CN2CCN(Cc3cccc(Cl)c3)CC2)nc1C` returned an Activity of 10.56%. For the same molecule, the EC50 in test [2] came out at 503 µM.

The molecule `Cc1nc(C)c(CN2CCN(Cc3ccc(Cl)cc3Cl)CC2)nc1C` came in with an Activity in test [1] of 5.7%. The molecule further yielded an EC50 in test [2] of 424 µM.

In turn, `Cc1nc(C)c(CN2CCN(Cc3cccc(C#N)c3)CC2)nc1C` gave an Activity in test [1] of 14.19%. In test [2], the EC50 was determined as 1110 µM.

For the molecule `Cc1nc(C)c(CN2CCN(Cc3ccc(C#N)cc3)CC2)nc1C`, the Activity in test [1] was determined as 11.37%. Besides, the EC50 in test [2] is 417 µM.

In the case of `Cc1nc(C)c(CN2CCN(C(c3ccccc3)c3ccccc3)CC2)nc1C`, the Activity in test [1] is 9.88%. Besides, the EC50 in test [2] came out at 218 µM.

With `Cc1nc(C)c(CN2CCN(Cc3ccc(C(C)(C)C)cc3)CC2)nc1C`, the Activity in test [1] worked out at 15.32%. The EC50 in test [2] amounted to 431 µM.

In the case of `Cc1nc(C)c(CN2CCN(Cc3ccccc3Cl)CC2)nc1C`, in test [1], the Activity is recorded as 9.67%. In addition, in test [2], the EC50 came to 405 µM.

On to `Cc1nc(C)c(CN2CCN(CCc3ccccc3)CC2)nc1C`, for which, in test [1], the Activity was 9.77%. It took 542 µM to reach a half-maximal effect in test [2] (EC50).

In the case of `Cc1nc(C)c(CN2CCN(Cc3ccc([N+](=O)[O-])cc3)CC2)nc1C`, in test [1], the Activity was 14.22%. It took 299 µM to reach a half-maximal effect in test [2] (EC50).

On to `Cc1nc(C)c(CN2CCN(c3ccccc3)CC2)nc1C`, for which, in test [1], the Activity was found to be 21.43%. The molecule also yielded an EC50 in test [2] of 665 µM.

In turn, `Cc1nc(C)c(CN2CCN(Cc3ccc(Cl)cc3)CC2)nc1C` came in with an Activity in test [1] of 12.31%. Also, the response in test [2] was half-maximal at 339 µM (EC50).

The molecule `Cc1nc(C)c(C)nc1C` [LIGUSTRAZINE] displayed an Activity in test [1] of 7.86%. In test [2], this molecule showed an EC50 of 452 µM.

In test [1], `Cc1ccc(CN2CCN(Cc3nc(C)c(C)nc3C)CC2)cc1` returned an Activity of 17.69%. In test [2], this molecule displayed an EC50 of 328 µM.

For the molecule `Cc1nc(C)c(CN2CCN(Cc3ccc(Br)cc3)CC2)nc1C`, the Activity in test [1] is listed as 13.26%. Further, the EC50 in test [2] stood at 845 µM.

`Cc1nc(C)c(CN2CCN(C(c3ccccc3)c3ccc(Cl)cc3)CC2)nc1C` (stereo unspecified) gave an Activity in test [1] of 5.19%. For the same molecule, a half-maximal effect in test [2] (EC50) was put at 253 µM.

As to `Cc1nc(C)c(CN2CCN(Cc3ccccc3)CC2)nc1C`, the Activity in test [1] is 9.06%. In test [2], this molecule had an EC50 of 246 µM.

Usually EC50 stands for the concentration needed to bring the measured effect to its halfway point.

The values are drawn from ChEMBL document CHEMBL1147932, “Design, synthesis, and biological activities of novel Ligustrazine derivatives” (Bioorg Med Chem, 2007).
